Assay results reported in PMC10586521 (Journal of medicinal chemistry, 2023).

Tests used:
Assay type in all cases: cell-based
[1] = tested on: HCT116 colorectal carcinoma cells; test: MTS cell viability / cell growth inhibition assay in HCT116 cells; settings: for fold loss in cell growth inhibitory activity (GI50) compared to 1 / fold less effective (GI50) compared to 17S-FD-895: HCT116 cells, 72 h; for fold loss in cell growth inhibitory activity (GI50) compared to 1: relative to FD-895 (1); for GI50: Homo sapiens, HCT-116, 72 h; for fold less effective (GI50) compared to 17S-FD-895: comparator printed as 17S-FD-895 (1a); for fold loss in activity: comparator not stated, side chain terminus modification
[2] = tested on: SF3A1; test: qRT-PCR splice modulation, SF3A1 intron retention in HCT116 cells; settings: for SF3A1 intron 6 retention: HCT116, 4 h, ~20 times GI50, relative to 1; for SF3A1 intron retention: HCT116, 24 h, 100-500 nM, compared to 1
[3] = tested on: PLK-1; test: qRT-PCR splice modulation, PLK-1 exon skipping/expression in HCT116 cells; settings: for effect on exon 3 inclusion in PLK-1: HCT116, 4 h, ~20 times GI50; for PLK-1 expression/splicing: HCT116, 24 h, 100-500 nM
Outline: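 HCT116 (ATCC, mycoplasma-tested, ≤5 passages) in supplemented McCoy's 5a with 0.5% DMSO, exposed 4 h or 24 h (100, 250, 500 nM); untreated control. Total RNA isolated, 1 μg DNase I-treated, cDNA made; qPCR on 5 ng cDNA with primers for intron retention/exon skipping. Cycling: 95 °C 10 min; 40× (95 °C 30 s, 55 °C 60 s, 72 °C 60 s). 2−ΔΔCT vs GAPDH, untreated set to 1.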

[4] = tested on: DNAJB1; test: qRT-PCR splice modulation, DNAJB1 intron retention in HCT116 cells; settings: for DNAJB1 intron 2 retention: HCT116, 4 h, ~20 times GI50, relative to 1; for DNAJB1 intron retention: HCT116, 24 h, 100-500 nM, compared to 1
[5] = tested on: SF3B2; test: qRT-PCR splice modulation, SF3B2 intron retention in HCT116 cells
[6] = tested on: SF2; test: qRT-PCR, SF2 RNA expression in HCT116 cells; settings: for down regulation of SF2 expression: HCT116, 4 h, ~20 times GI50; for SF2 expression: HCT116, 24 h, 100-500 nM
[7] = tested on: SF3A3; test: qRT-PCR splice modulation, SF3A3 intron retention in HCT116 cells; settings: HCT116, 24 h, 100-500 nM, compared to 1
Outline: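 HCT116 cells (ATCC, mycoplasma-tested, ≤5 passages), supplemented McCoy's 5a with 0.5% DMSO, treated 24 h at 100, 250 or 500 nM; untreated cells as control. Total RNA extracted, 1 μg DNase I-treated, converted to cDNA; qPCR on 5 ng cDNA using intron-retention primers, 95 °C 10 min then 40 cycles 95/55/72 °C. Levels by 2−ΔΔCT relative to GAPDH, untreated = 1.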

[8] = tested on: HCT116 tumor cells; test: qRT-PCR splice modulation, overall profile over the gene panel in HCT116 cells; settings: HCT116, 24 h, 100, 250 and 500 nM
[9] = tested on: AURKA; test: qRT-PCR splice modulation, AURKA exon skipping/expression in HCT116 cells; settings: HCT116, 24 h, 100-500 nM
[10] = HCT116, 4 h, ~20 times GI50, compared to 1
[11] = HCT116, 24 h, 100-500 nM, compared to 1

Question: What does the source list for `CC[C@H](OC)[C@@H](C)[C@H]1O[C@@H]1[C@@H](OC)[C@H](C)/C=C/C=C(\C)[C@H]1OC(=O)C[C@H](O)CC[C@@](C)(O)[C@@H](OC(C)=O)/C=C/[C@@H]1C` [Compound 1f, 17-methoxy-17S-FD-895]?
Answer: fold loss in cell growth inhibitory activity (GI50) compared to 1 [1]: 21 fold; SF3A1 intron 6 retention [2]: more effective than 1

Question: What does the source list for `CC[C@H](OC)[C@@H](C)[C@H]1O[C@@H]1[C@H](O)[C@H](C)/C=C/C=C(\C)[C@H]1OC(=O)C[C@@H](O)CC[C@@](C)(O)[C@@H](OC(C)=O)/C=C/[C@@H]1C` [Compound 1a, 3S-FD-895]?
Answer: effect on exon 3 inclusion in PLK-1 [3]: most potent effect; DNAJB1 intron 2 retention [4]: highest level of intron retention; GI50 [1]: < 0.01 µM; SF3B2 intron retention [5, 10]: improved efficacy; SF3A1 intron 6 retention [2]: more effective than 1

Question: `CC[C@H](OC)[C@@H](C)[C@H]1O[C@@H]1[C@@H](O)[C@H](C)/C=C/C=C(\C)[C@H]1OC(=O)C[C@@H](O)CC[C@@](C)(O)[C@@H](OC(C)=O)/C=C/[C@@H]1C` [Compound 1g, 3S,17S-FD-895] was tested. Which “down regulation of SF2 expression” value [6] did it give?
Answer: The value was “highest efficacy”.

Question: What about the SF2 expression [6] of the same compound?
Answer: Its SF2 expression is “reduced ability to inhibit SF2 expression”.

Question: What about the SF3A3 intron retention [7] of the same compound?
Answer: Its SF3A3 intron retention is “comparable intron retention”.

Question: What about the PLK-1 expression/splicing [3] of the same compound?
Answer: The PLK-1 expression/splicing was “reduced PLK-1 expression”.

Question: What about the “DNAJB1 intron 2 retention” value [4] of the same compound?
Answer: The value was “highest level of intron retention”.

Question: And the DNAJB1 intron retention [4]?
Answer: Its DNAJB1 intron retention is “expected loss in intron retention”.

Question: What about the “fold less effective (GI50) compared to 17S-FD-895” value [1] of the same compound?
Answer: The value was 52 fold.

Question: And the “fold loss in cell growth inhibitory activity (GI50) compared to 1” value [1]?
Answer: Its value is 75 fold.

Question: What about the SF3B2 intron retention [5, 10] of the same compound?
Answer: The SF3B2 intron retention was “improved efficacy”.

Question: What about the SF3B2 intron retention [5, 11] of the same compound?
Answer: Its SF3B2 intron retention is “expected loss in intron retention”.

Question: What about the SF3A1 intron retention [2] of the same compound?
Answer: Its SF3A1 intron retention is “expected loss in intron retention”.

Question: With `CC[C@H](OC)[C@@H](C)[C@H]1O[C@@H]1[C@H](O)[C@H](C)/C=C/C=C(\C)[C@@H]1OC(=O)C[C@H](O)CC[C@@](C)(O)[C@@H](OC(C)=O)/C=C/[C@H]1C` [Compound 1c, 10R,11R-FD-895] as the compound, how does the “fold loss in cell growth inhibitory activity (GI50) compared to 1” value [1] read?
Answer: Its value is 21,700 fold.

Question: With `CC[C@H](OC)[C@@H](C)[C@H]1O[C@@H]1[C@@H](O)[C@H](C)/C=C/C=C(\C)[C@H]1OC(=O)C[C@H](O)CC[C@@](C)(O)[C@H](OC(C)=O)/C=C/[C@@H]1C` [Compound 1h, 7R,17S-FD-895] as the compound, how does the “fold less effective (GI50) compared to 17S-FD-895” value [1] read?
Answer: The value was 318 fold.

Question: For `CC[C@H](OC)[C@@H](C)[C@H]1O[C@@H]1[C@H](O)[C@H](C)/C=C/C=C(\C)[C@H]1OC(=O)C[C@H](O)CC[C@@](C)(O)[C@@H](OC(C)=O)/C=C/[C@@H]1C` [Compound 1, FD-895], which “down regulation of SF2 expression” value [6] is on record?
Answer: Its value is “highest efficacy”.

Question: And the SF2 expression [6]?
Answer: The SF2 expression was “weak efficacy”.

Question: And the PLK-1 expression/splicing [3]?
Answer: Its PLK-1 expression/splicing is “weak efficacy”.

Question: What about the “overall splicing activity over the genes tested” value [8] of the same compound?
Answer: Its value is “altered the splicing of nearly all genes tested”.

Question: What about the GI50 [1] of the same compound?
Answer: Its GI50 is less than 0.01 µM.

Question: Which “effect on exon 3 inclusion in PLK-1” value [3] does the source give for `CC[C@H](OC)[C@@H](C)[C@H]1O[C@@H]1[C@H](O)[C@H](C)/C=C/C=C(\C)[C@H]1OC(=O)C[C@H](O)CC[C@@](C)(O)[C@H](OC(C)=O)/C=C/[C@@H]1C` [Compound 1b, 7R-FD-895] here?
Answer: Its value is “most potent effect”.

Question: What about the “overall splicing activity over the genes tested” value [8] of the same compound?
Answer: The value was “loss of splicing activity”.

Question: What about the “fold loss in cell growth inhibitory activity (GI50) compared to 1” value [1] of the same compound?
Answer: The value was 300 fold.

Question: For `CC[C@H](OC)[C@@H](C)[C@H]1O[C@@H]1[C@@H](O)[C@H](C)/C=C/C=C(\C)[C@H]1OC(=O)C[C@H](O)CC[C@@](C)(O)[C@@H](OC(C)=O)/C=C/[C@@H]1C` [Compound 1d, 17S-FD-895], which SF2 expression [6] is on record?
Answer: Its SF2 expression is “decreased effect”.

Question: What about the PLK-1 expression/splicing [3] of the same compound?
Answer: The PLK-1 expression/splicing was “decreased effect”.

Question: What about the DNAJB1 intron retention [4] of the same compound?
Answer: Its DNAJB1 intron retention is “decreased level of intron retention”.

Question: And the GI50 [1]?
Answer: The GI50 was less than 0.01 µM.

Question: And the SF3B2 intron retention [5, 11]?
Answer: The SF3B2 intron retention was “dose dependent-increase intron retention”.

Question: And the SF3A1 intron retention [2]?
Answer: The SF3A1 intron retention was “dose dependent-increase intron retention”.

Question: Which results are given for `CC[C@H](OC)[C@@H](C)[C@H]1O[C@@H]1[C@H](OC)[C@H](C)/C=C/C=C(\C)[C@H]1OC(=O)C[C@H](O)CC[C@@](C)(O)[C@@H](OC(C)=O)/C=C/[C@@H]1C` [Compound 1e, 17-methoxy-FD-895]?
Answer: DNAJB1 intron 2 retention [4]: highest level of intron retention; overall splicing activity over the genes tested [8]: comparable or slightly reduced splice modulatory activity; SF3B2 intron retention [5, 10]: improved efficacy; SF3A1 intron 6 retention [2]: more effective than 1

Question: How did the AURKA expression [9] turn out when `CC[C@@H](OC)[C@H](C)[C@H]1O[C@@H]1[C@@H](O)[C@H](C)/C=C/C=C(\C)[C@H]1OC(=O)C[C@H](O)CC[C@@](C)(O)[C@@H](OC(C)=O)/C=C/[C@@H]1C` [Compound 1j, 17S,20S,21R-FD-895] was run?
Answer: Its AURKA expression is “reducing the expression of AURKA at 500 nM”.

Question: What about the “overall splicing activity over the genes tested” value [8] of the same compound?
Answer: Its value is “splicing profile comparable to 1i”.

Question: What about the “fold loss in activity” value [1] of the same compound?
Answer: Its value is 100 fold.

Question: And the “SF3A1 intron 6 retention” value [2]?
Answer: Its value is “more effective than 1”.

Question: What does the source list for `CC[C@H](OC)[C@@H](C)[C@@H]1O[C@H]1[C@@H](O)[C@H](C)/C=C/C=C(\C)[C@H]1OC(=O)C[C@H](O)CC[C@@](C)(O)[C@@H](OC(C)=O)/C=C/[C@@H]1C` [Compound 1i, 17S,18S,19S-FD-895]?
Answer: PLK-1 expression/splicing [3]: increased the RNA expression; overall splicing activity over the genes tested [8]: drastic reduction in splicing activity; fold loss in activity [1]: 100 fold; SF3A1 intron 6 retention [2]: more effective than 1
